One compound from ChEMBL document CHEMBL4396917, “Synthesis and biological evaluation of novel benzylidene-succinimide derivatives as noncytotoxic antiangiogenic inhibitors with anticolorectal cancer activity in vivo” (Eur J Med Chem, 2019) can be followed below.

Active and inactive are the calls of the source. No cut-off for these calls is given here.

Data set [1] concerns Chorioallantoic membrane. The data set can be described thus: Antiangiogenic activity in Leghorn chicken fertilized egg chorioallantoic membrane assessed as reduction in number of blood vessel formation at 20 nmol measured after 48 hrs by CAM assay relative to saline treated control. The class given is functional, tissue-based. The following applies: Gallus gallus. The method, boiled down:
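Fertile Leghorn eggs incubated at 37.8°C, 40% humidity; window opened on day 7; compound, sunitinib or 0.9% NaCl mixed with DMSO applied on filter paper onto CAM; 48 h incubation, methanol fixation, photography; nascent vessels counted.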

In data set [2] the test system is HT-29. The data set can be described thus: Antitumor activity against human HT-29 cells xenografted in mouse assessed as reduction in tumour volume at 60 mg/kg, po administered every other day for 3 weeks and measured at 20 days post-treatment relative to control. Type of data set: functional. The note with it: HT-29, po. (A xenograft is tissue or cells of one species grown in another, often human tumour cells in immunodeficient mice.)

Data set [3] relates to HT-29. In words: Induction of apoptosis in human HT-29 cells assessed as necrotic cells at 10 uM after 24 hrs by Annexin V-FITC/propidium iodide staining based flow cytometric analysis (reference value: 3.9%). The class given is cell-based. The note with it: ht-29, 24 h. (Flow cytometry measures light scatter and fluorescence of single cells or particles in a stream.)
In data set [4] the test system is HT-29. The data set can be described thus: Induction of apoptosis in human HT-29 cells assessed as late apoptotic cells at 10 uM after 24 hrs by Annexin V-FITC/propidium iodide staining based flow cytometric analysis (reference value: 13.4%). The class given is cell-based. The note with it: ht-29, 24 h.
Data set [5] deals with HUVEC. The data set can be described thus: Cytotoxicity against HUVEC at 1 to 5 uM measured after 48 hrs. The class given is cell-based. The note with it: human.
Data set [6] concerns HT-29. The data set can be described thus: Downregulation of HIF1-alpha expression in human HT-29 cells after 24 hrs by immunoblot analysis. The class given is functional, cell-based. In general terms: In western blotting, separated proteins are transferred to a membrane and probed.
Data set [7] deals with Mus musculus. The data set can be described thus: Antiangiogenic activity in Matrigel plug angiogenic Balb/c mouse model assessed as impaired vascularization by measuring loss of red colour in VEGF-supplemented matrigel at 20 to 60 mg/kg, sc measured after 15 days. Type of data set: functional, organism-based. The method in brief:
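Balb/c nude mice (6–8 weeks), three groups, injected subcutaneously with 400 μL Matrigel alone or with VEGF (250 ng/mL) and/or compound; after 15 days plugs removed, weighed and photographed.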

For data set [8], the system named is HT-29. In words: Induction of apoptosis in human HT-29 cells assessed as necrotic cells at 1 uM after 24 hrs by Annexin V-FITC/propidium iodide staining based flow cytometric analysis (reference value: 3.9%). Type of data set: cell-based. The following applies: ht-29, 24 h.
The subject of data set [9] is HT-29. In words: Antitumor activity against human HT-29 cells xenografted in mouse assessed as reduction in mTOR phosphorylation in tumor at 20 to 60 mg/kg, po administered every other day for 3 weeks and measured at 20 days post treatment by immunohistochemical staining. Type of data set: functional, organism-based.
The target of data set [10] is Vascular endothelial growth factor receptor 2 (Homo sapiens) (UniProt P35968). The data set can be described thus: Inhibition of VEGFR2 in VEGF-stimulated HUVEC assessed as downregulation of ERK1/2 phosphorylation at Thr202/Tyr204 residues at 1 to 10 uM pre-incubated for 2 hrs followed by VEGF stimulation and measured after 15 mins by Western blot analysis. Type of data set: cell-based. The method in brief:
(§1)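 HUVECs serum-starved overnight, pretreated 2 h with 1, 2.5, 5 or 10 μM compound, then stimulated 15 min with 50 ng/mL VEGF165. Lysed in Tris/EDTA/Triton/deoxycholate/SDS buffer with phosphatase and protease inhibitors. Protein equalized by Bradford, about 20 μg resolved on gradient SDS-PAGE. Blots probed for phospho and total VEGFR2 (Tyr1175), ERK1/2 (Thr202/Tyr204) and AKT (Ser473) against actin, with HRP/ECL detection.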

The test system of data set [11] is HUVEC. The data set can be described thus: Antimigratory activity in HUVEC assessed as reduction in VEGF-induced cell migration at 2.5 uM measured after 24 hrs by wound healing assay relative to control. The class given is functional. The note with it: Homo sapiens. The method in brief: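 Confluent HUVECs starved 12 h in M200 with 2% FBS, scratched with pipette tip; fresh M200 with 25 ng/mL VEGF plus vehicle, 2.5 μM sunitinib or compound (1, 2.5 μM); wound imaged at 0, 6, 12 and 24 h by inverted microscopy.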

Data set [12] relates to HUVEC. The data set can be described thus: Effect on total ERK expression in VEGF-induced HUVEC at 1 to 20 uM pre-incubated for 2 hrs followed by VEGF stimulation and measured after 15 mins by Western blot analysis. The class given is ADME, cell-based. The following applies: human, 0.25 h. The method, boiled down:
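HUVECs serum-starved overnight, pretreated with compound (methods: 1, 2.5, 5, 10 μM for 2 h; legend: 1, 5, 10, 20 μM for 1.5 h), then VEGF 50 ng/mL (methods: VEGF165, 15 min; legend: 30 min); lysates equalized by Bradford, ~20 μg protein resolved on gradient SDS-PAGE, immunoblotted, ECL detection.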

In data set [13] the test system is HUVEC. In words: Induction of apoptosis in VEGF-stimulated HUVEC assessed as early apoptotic cells at 5 uM after 24 hrs by Annexin V-FITC/propidium iodide staining based flow cytometric analysis (reference value: 7%). Type of data set: cell-based. The following applies: human. The method, boiled down: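 HUVECs plated at 5×10^5 per well and treated 24 h with 1, 5, 10 or 20 μM. Detached and adherent cells were pooled, washed in ice-cold PBS and resuspended in fresh medium. 1×10^5 cells were stained with annexin-V-FITC in annexin-V buffer for 20 min in the dark, then PI (50 μg/mL) was added. Read-out by flow cytometry.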

Data set [14] deals with HUVEC. In words: Induction of apoptosis in VEGF-stimulated HUVEC assessed as caspase-3 cleavage at 1 to 20 uM by Western blot analysis. Type of data set: cell-based. The note with it: human.
Data set [15] deals with SW480. In words: Cytotoxicity against human SW480 cells assessed as reduction in cell growth after 72 hrs by MTT assay. Type of data set: cell-based. The note with it: SW480, 72 h.
Data set [16] deals with HT-29. In words: Antiangiogenic activity against human HT-29 cells xenografted in mouse assessed as reduction in mean vessel density in tumour at 40 mg/kg, po administered for 7 days measured at 20 days post-treatment. Type of data set: functional, organism-based.
Data set [17] relates to HCT-116. The data set can be described thus: Cytotoxicity against human HCT116 cells assessed as reduction in cell growth after 72 hrs by MTT assay. Type of data set: cell-based. The note with it: HCT-116, 72 h.
Data set [18] has as its target Ribosomal protein S6 kinase beta-1 (Homo sapiens) (UniProt P23443). The data set can be described thus: Inhibition of P70S6K (unknown origin) at 10 uM using myelin basic protein as substrate in presence of [gamma-33P]-ATP by scintillation counting analysis relative to control. The method in brief: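 Radiometric kinase panel run by a contract lab. Kinase (5–10 mU) in 25 mM Tris pH 7.5, 0.02 mM EGTA, 0.66 mg/mL myelin basic protein, magnesium acetate and [γ-33P]-ATP (about 500 cpm/pmol). Started with Mg-ATP mix, 40 min at room temperature, stopped with 3% phosphoric acid. Spotted on P30 filters, washed in 75 mM phosphoric acid and methanol, scintillation counted. Mean ± SD of three independent experiments.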

For data set [19], the target named is RAC-alpha serine/threonine-protein kinase (Homo sapiens) (UniProt P31749). The data set can be described thus: Inhibition of AKT1 (unknown origin) at 10 uM using myelin basic protein as substrate in presence of [gamma-33P]-ATP by scintillation counting analysis relative to control. The method in brief: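 Radiometric kinase assay: kinase (5–10 mU) in 25 mM Tris pH 7.5, 0.02 mM EGTA, 0.66 mg/mL myelin basic protein, magnesium acetate and [γ-33P]ATP. The reaction was started with Mg-ATP, run 40 min at room temperature and stopped with 3% phosphoric acid. Samples were spotted on P30 filters, washed with 75 mM phosphoric acid and methanol, then scintillation counted. Tested at 10 μM; mean of three independent experiments.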

The target in data set [20] is Vascular endothelial growth factor receptor 2 (Homo sapiens) (UniProt P35968). In words: Inhibition of VEGFR2 in VEGF-stimulated HUVEC assessed as suppression of VEGFR2 phosphorylation at Tyr1175 residue pre-incubated for 2 hrs followed by VEGF stimulation for 15 mins by Western blot analysis. The class given is cell-based. The method, boiled down:
as §1

Vascular endothelial growth factor receptor 2 (Homo sapiens), sequence (P35968 whole entry): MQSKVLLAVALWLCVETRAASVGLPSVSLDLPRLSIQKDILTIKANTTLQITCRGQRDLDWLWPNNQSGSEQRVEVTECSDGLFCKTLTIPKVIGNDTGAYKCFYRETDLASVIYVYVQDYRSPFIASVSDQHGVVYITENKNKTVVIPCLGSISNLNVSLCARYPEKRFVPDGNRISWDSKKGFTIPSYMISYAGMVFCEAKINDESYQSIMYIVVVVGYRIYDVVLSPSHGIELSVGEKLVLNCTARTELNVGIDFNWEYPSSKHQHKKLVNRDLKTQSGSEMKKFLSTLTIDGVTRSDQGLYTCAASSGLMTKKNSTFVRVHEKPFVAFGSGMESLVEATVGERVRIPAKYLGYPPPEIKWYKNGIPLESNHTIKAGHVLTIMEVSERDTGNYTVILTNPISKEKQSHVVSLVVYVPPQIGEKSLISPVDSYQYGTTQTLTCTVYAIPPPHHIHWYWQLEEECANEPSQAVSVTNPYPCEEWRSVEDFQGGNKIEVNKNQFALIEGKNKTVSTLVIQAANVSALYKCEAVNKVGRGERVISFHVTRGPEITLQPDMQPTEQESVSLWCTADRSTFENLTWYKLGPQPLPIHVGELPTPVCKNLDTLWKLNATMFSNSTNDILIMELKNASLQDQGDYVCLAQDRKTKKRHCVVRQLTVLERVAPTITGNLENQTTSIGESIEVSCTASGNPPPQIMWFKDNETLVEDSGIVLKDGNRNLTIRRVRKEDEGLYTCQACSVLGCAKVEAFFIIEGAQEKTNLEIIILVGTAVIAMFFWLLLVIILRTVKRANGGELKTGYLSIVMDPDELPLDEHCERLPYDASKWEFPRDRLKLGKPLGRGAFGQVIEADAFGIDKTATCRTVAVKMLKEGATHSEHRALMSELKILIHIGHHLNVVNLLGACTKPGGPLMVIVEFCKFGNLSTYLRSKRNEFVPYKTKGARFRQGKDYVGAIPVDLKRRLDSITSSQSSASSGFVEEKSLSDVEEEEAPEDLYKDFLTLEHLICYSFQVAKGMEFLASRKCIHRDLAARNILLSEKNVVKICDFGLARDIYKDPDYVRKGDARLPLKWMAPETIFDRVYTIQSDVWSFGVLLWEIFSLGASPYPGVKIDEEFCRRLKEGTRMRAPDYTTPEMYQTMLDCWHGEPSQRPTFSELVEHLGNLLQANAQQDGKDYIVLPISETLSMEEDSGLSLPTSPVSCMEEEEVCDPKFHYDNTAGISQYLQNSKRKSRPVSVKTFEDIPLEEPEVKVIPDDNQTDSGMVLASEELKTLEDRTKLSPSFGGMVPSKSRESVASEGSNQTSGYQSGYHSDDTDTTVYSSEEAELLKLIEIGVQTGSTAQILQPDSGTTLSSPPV
Ribosomal protein S6 kinase beta-1 (Homo sapiens), sequence (P23443 whole entry, looked up): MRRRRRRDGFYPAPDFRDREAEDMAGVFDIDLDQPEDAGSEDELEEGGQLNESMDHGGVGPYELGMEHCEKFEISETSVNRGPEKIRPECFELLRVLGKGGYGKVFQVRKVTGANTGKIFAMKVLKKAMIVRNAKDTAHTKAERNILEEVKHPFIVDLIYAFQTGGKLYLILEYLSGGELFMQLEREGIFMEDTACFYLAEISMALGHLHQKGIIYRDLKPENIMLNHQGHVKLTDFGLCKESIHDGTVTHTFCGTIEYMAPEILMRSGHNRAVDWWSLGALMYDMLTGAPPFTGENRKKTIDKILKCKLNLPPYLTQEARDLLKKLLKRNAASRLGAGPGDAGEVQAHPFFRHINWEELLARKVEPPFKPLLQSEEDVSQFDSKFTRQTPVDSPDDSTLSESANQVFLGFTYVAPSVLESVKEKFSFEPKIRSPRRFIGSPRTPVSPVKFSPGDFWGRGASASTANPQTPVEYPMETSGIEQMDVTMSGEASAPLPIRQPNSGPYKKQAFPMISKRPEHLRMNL
RAC-alpha serine/threonine-protein kinase (Homo sapiens), sequence (P31749 whole entry): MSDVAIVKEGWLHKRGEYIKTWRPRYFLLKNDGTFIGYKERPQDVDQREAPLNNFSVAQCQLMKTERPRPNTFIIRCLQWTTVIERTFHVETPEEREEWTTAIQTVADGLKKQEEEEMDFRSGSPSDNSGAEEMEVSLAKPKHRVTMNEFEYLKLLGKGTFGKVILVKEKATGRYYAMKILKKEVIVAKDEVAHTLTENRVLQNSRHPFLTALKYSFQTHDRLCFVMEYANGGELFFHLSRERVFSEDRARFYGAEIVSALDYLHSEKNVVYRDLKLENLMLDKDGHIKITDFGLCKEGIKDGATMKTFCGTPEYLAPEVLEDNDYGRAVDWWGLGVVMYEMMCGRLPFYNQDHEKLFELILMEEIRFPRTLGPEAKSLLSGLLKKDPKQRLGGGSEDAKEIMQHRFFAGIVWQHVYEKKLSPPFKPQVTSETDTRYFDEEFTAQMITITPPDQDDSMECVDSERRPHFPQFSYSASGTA

As to `COc1ccc(NC(=O)c2cccc(/C=C3\CC(=O)N(c4ccc(C)cc4)C3=O)c2)cc1`, the inhibition (in general, the percentage by which the read-out fell short of the control) was 96.4% in [1]; “Dose-dependent effect” in data set [6]; 50 to 70% in data set [18]; 50 to 70% in data set [19]; “Dose-dependent effect” in [20]. In addition, the inhibition in vivo (in general, the change of the read-out against control, counted positive when it falls) at 60 mg/kg in data set [2] was found to be 53.5%. Further, the Activity in [3] is on record as 2.3%; in data set [4], 19%; in data set [5], “Non-Toxic”; in data set [8] it was 4.4%; in [12], “Not Active”; in [13], 10.1%. Also, the Activity entry in data set [14] is “Non-Toxic”. In addition, the result in data set [7] was Active. Further, the inhibition entry in data set [9], in data set [10] and in data set [16] was “Active” each time. Also, the inhibition at 2.5 µM in data set [11] amounted to 60%. Also, the values for the IC50 in [15] and in data set [17] were 93 µM and more than 100 µM, respectively.
